# Measured values from ChEMBL document CHEMBL2040780, “Antiarrhythmic properties of phenylpiperazine derivatives of phenytoin with α₁-adrenoceptor affinities” (Bioorg Med Chem, 2012).
# Activity calls are given as the source filed them.
# Key:
# [1] = target: T1, Adrenergic receptor alpha-1 (Rattus norvegicus, UniProt P15823+P23944+P43140); assay: Displacement of [3H]prazosin from alpha1 adrenoceptor in rat cerebral cortex after 30 mins by microbeta scintillation counting; assay type: tissue-based
# T1 sequence (P15823 whole entry): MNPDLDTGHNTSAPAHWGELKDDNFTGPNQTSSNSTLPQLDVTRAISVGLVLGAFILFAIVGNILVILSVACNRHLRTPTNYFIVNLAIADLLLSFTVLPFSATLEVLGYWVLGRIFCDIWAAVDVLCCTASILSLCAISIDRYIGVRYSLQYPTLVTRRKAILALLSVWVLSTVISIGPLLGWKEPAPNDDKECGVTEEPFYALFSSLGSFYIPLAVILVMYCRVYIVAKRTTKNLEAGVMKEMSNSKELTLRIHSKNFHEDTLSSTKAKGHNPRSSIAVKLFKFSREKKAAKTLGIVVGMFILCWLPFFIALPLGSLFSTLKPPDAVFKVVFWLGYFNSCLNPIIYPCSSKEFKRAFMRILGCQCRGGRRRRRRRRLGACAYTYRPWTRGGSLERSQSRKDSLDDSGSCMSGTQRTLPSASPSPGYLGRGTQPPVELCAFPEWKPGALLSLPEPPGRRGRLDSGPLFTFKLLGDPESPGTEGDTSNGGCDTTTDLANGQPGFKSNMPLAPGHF
# T1 sequence (P23944 whole entry): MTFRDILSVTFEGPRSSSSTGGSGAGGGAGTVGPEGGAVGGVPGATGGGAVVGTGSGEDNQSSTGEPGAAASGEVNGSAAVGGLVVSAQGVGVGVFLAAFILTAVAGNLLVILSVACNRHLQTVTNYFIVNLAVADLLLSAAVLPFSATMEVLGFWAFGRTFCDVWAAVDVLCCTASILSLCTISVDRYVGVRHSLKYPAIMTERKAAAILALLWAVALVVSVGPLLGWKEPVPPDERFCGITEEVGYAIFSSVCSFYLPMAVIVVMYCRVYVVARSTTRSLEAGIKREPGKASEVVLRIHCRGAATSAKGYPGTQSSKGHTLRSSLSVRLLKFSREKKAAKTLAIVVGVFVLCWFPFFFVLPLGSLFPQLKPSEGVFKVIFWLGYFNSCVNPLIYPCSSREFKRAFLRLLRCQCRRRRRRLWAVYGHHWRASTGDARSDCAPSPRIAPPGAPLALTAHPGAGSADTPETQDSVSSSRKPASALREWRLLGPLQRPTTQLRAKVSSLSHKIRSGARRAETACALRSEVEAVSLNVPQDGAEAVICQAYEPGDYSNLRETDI
# T1 sequence (P43140 whole entry): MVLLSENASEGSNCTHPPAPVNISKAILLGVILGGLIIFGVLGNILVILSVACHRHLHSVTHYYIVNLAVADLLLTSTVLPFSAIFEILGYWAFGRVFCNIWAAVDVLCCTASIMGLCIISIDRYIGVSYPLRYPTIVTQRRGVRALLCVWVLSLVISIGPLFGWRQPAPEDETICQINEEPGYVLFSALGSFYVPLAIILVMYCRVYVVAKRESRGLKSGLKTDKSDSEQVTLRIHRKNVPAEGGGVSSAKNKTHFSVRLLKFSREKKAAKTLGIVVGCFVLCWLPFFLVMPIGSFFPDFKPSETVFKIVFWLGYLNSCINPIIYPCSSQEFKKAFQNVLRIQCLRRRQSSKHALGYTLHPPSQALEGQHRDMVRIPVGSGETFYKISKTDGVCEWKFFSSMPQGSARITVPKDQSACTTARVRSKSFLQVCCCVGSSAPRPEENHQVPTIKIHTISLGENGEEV
# In short: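 Rat cerebral cortex homogenised in ice-cold 50 mM Tris-HCl (pH 7.6 at 25 °C), washed twice at 20000×g and resuspended at 10 mg wet weight/ml. Incubated with [3H]prazosin (19.5 Ci/mmol) and test compound for 30 min at 25 °C. Nonspecific binding defined with 10 µM phentolamine. GF/B filtration, scintillation counting, three-parameter logistic competition fit.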
# Rattus norvegicus [2] = assay: Antiarrhythmic activity in Wistar rat assessed as effect on heart beat at 10 mg/kg, iv after 1 min; assay type: functional
# In short: (§1)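 Male Wistar rats (180–250 g), anaesthetised with thiopental 60 mg/kg ip. Standard lead II ECG recorded at 50 mm/s just before dosing and at 1, 5 and 15 min after. Heart rate and P–Q, Q–T and QRS intervals were read. n=6 per group, mean ± SEM, one-way ANOVA.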
# Rattus norvegicus [3] = assay: Antiarrhythmic activity in Wistar rat assessed as effect on heart beat at 10 mg/kg, iv after 5 mins; assay type: functional; in short: as §1
# Rattus norvegicus [4] = assay: Antiarrhythmic activity in Wistar rat assessed as effect on heart beat at 10 mg/kg, iv after 15 mins; assay type: functional; in short: as §1
# Rattus norvegicus [5] = assay: Cardiotoxicity in Wistar rat assessed as effect on P-Q interval at 10 mg/kg, iv after 1 min; assay type: toxicity, organism-based; parameters: dose 10 mg/kg, route intravenous; conditions: in vivo; in short: as §1
# Rattus norvegicus [6] = assay: Cardiotoxicity in Wistar rat assessed as effect on P-Q interval at 10 mg/kg, iv after 5 mins; assay type: toxicity, organism-based; parameters: dose 10 mg/kg, route intravenous; conditions: in vivo; in short: as §1
# Rattus norvegicus [7] = assay: Cardiotoxicity in Wistar rat assessed as effect on P-Q interval at 10 mg/kg, iv after 15 mins; assay type: toxicity, organism-based; parameters: dose 10 mg/kg, route intravenous; conditions: in vivo, 0.25 h; in short: as §1
# Rattus norvegicus [8] = assay: Cardiotoxicity in Wistar rat assessed as effect on Q-T interval at 10 mg/kg, iv after 1 min; assay type: toxicity, organism-based; parameters: dose 10 mg/kg, route intravenous; conditions: in vivo; in short: as §1
# Rattus norvegicus [9] = assay: Cardiotoxicity in Wistar rat assessed as effect on Q-T interval at 10 mg/kg, iv after 5 mins; assay type: toxicity, organism-based; parameters: dose 10 mg/kg, route intravenous; conditions: in vivo; in short: as §1
# Rattus norvegicus [10] = assay: Cardiotoxicity in Wistar rat assessed as effect on Q-T interval at 10 mg/kg, iv after 15 mins; assay type: toxicity, organism-based; parameters: dose 10 mg/kg, route intravenous; conditions: in vivo, 0.25 h; in short: as §1
# Rattus norvegicus [11] = assay: Cardiotoxicity in Wistar rat assessed as effect on QRS interval at 10 mg/kg, iv after 1 min; assay type: toxicity, organism-based; parameters: dose 10 mg/kg, route intravenous; conditions: in vivo; in short: as §1
# Rattus norvegicus [12] = assay: Cardiotoxicity in Wistar rat assessed as effect on QRS interval at 10 mg/kg, iv after 5 mins; assay type: toxicity, organism-based; parameters: dose 10 mg/kg, route intravenous; conditions: in vivo; in short: as §1
# Rattus norvegicus [13] = assay: Cardiotoxicity in Wistar rat assessed as effect on QRS interval at 10 mg/kg, iv after 15 mins; assay type: toxicity, organism-based; parameters: dose 10 mg/kg, route intravenous; conditions: in vivo, 0.25 h; in short: as §1
# Rattus norvegicus [14] = assay: Antiarrhythmic activity in iv dosed Wistar rat assessed as protection against barium chloride-induced extrasystoles administered 15 mins prior to barium chloride-challenge; assay type: functional
# In short: (§2)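 Szekeres model in male Wistar rats. Activity is gradual disappearance of arrhythmia with restored sinus rhythm; protection against disturbances and death scored. Groups of 6 animals.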
# Rattus norvegicus [15] = assay: Antiarrhythmic activity in dosed Wistar rat assessed as protection against barium chloride-induced fibrillation administered 15 mins prior to barium chloride-challenge; assay type: functional; in short: as §2
# Rattus norvegicus [16] = assay: Antiarrhythmic activity in iv dosed barium chloride-induced Wistar rat arrhythmia model assessed as protection against mortality administered 15 mins prior to barium chloride-challenge; assay type: functional; conditions: Heart
# In short: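 Male Wistar rats (180–250 g), groups of 6. Activity criterion: gradual disappearance of arrhythmia and restoration of sinus rhythm; protection against heart disturbances and death scored.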
# Rattus norvegicus [17] = assay: Antiarrhythmic activity in Wistar rat assessed as protection against adrenaline-induced extrasystoles at 2.5 to 10 mg/kg, iv administered 15 mins prior to adrenaline-challenge; assay type: functional, organism-based; conditions: Heart
# In short: (§3)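 Szekeres model in male Wistar rats anaesthetised with thiopental (60 mg/kg ip). Test compound given iv in water (2.5–10 mg/kg) 15 min before adrenaline 20 µg/kg iv. Scored for extrasystoles, bigeminy and mortality; activity means no premature beats and inhibited arrhythmia versus controls.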
# Rattus norvegicus [18] = assay: Antiarrhythmic activity in Wistar rat assessed as protection against adrenaline-induced bigeminy at 2.5 to 10 mg/kg, iv administered 15 mins prior to adrenaline-challenge; assay type: functional, organism-based; conditions: Heart; in short: as §3
# Rattus norvegicus [19] = assay: Antiarrhythmic activity in iv dosed Wistar rat assessed as protection against adrenaline-induced arrhythmia administered 15 mins prior to adrenaline-challenge; assay type: functional; conditions: Heart; in short: as §3
# Rattus norvegicus [20] = assay: Hypotensive activity in normotensive Wistar rat assessed as decrease in systolic blood pressure at 2.5 to 10 mg/kg, iv at 1 min; assay type: organism-based, Artery; parameters: dose 2.5-10 mg/kg, route intravenous; conditions: in vivo
# In short: (§4)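 Right carotid artery cannulated with heparin-saline-filled tubing for blood pressure recording. After 5 min stabilisation, compound injected iv into the caudal vein (2.5–10 mg/kg, 1 ml/kg). Systolic and diastolic pressure followed for 60 min. n=6 per group, mean ± SEM, one-way ANOVA.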
# Rattus norvegicus [21] = assay: Hypotensive activity in normotensive Wistar rat assessed as decrease in diastolic blood pressure at 2.5 to 10 mg/kg, iv at 1 min; assay type: organism-based, Artery; parameters: dose 2.5-10 mg/kg, route intravenous; conditions: in vivo; in short: as §4
# Rattus norvegicus [22] = assay: Hypotensive activity in normotensive Wistar rat assessed as decrease in systolic blood pressure at 2.5 to 10 mg/kg, iv after 1 min measured up to 60 mins; assay type: organism-based, Artery; parameters: dose 2.5-10 mg/kg, route intravenous; conditions: in vivo; in short: as §4
# Rattus norvegicus [23] = assay: Hypotensive activity in normotensive Wistar rat assessed as decrease in diastolic blood pressure at 2.5 to 10 mg/kg, iv after 1 min measured up to 60 mins; assay type: organism-based, Artery; parameters: dose 2.5-10 mg/kg, route intravenous; conditions: in vivo; in short: as §4
Structure (SMILES),Ki [1],pKi [1],Activity (Rattus norvegicus [2]),Activity (Rattus norvegicus [3]),Activity (Rattus norvegicus [4]),Activity (Rattus norvegicus [5]),Activity (Rattus norvegicus [6]),Activity (Rattus norvegicus [7]),Activity (Rattus norvegicus [8]),Activity (Rattus norvegicus [9]),Activity (Rattus norvegicus [10]),Activity (Rattus norvegicus [11]),Activity (Rattus norvegicus [12]),Activity (Rattus norvegicus [13]),Activity (Rattus norvegicus [14]; Heart),Activity (Rattus norvegicus [15]; Heart),Activity (Rattus norvegicus [20]),Activity (Rattus norvegicus [21]),Activity (Rattus norvegicus [22]),Activity (Rattus norvegicus [23]),other results
COc1ccccc1N1CCN(CCCN2C(=O)N(C)C(=O)C2(c2ccccc2)c2ccccc2)CC1.Cl,412.9 nM,6.38,,,,,,,,,,,,,,,,,,,
CCOc1ccccc1N1CCN(CCCN2C(=O)N(C(C)C(=O)OC)C(=O)C2(c2ccccc2)c2ccccc2)CC1.Cl (stereo not given),401.2 nM,6.4,,,,,,,,,,,,,,,,,,,
CCOc1ccccc1N1CCN(CC(O)CN2C(=O)N(C)C(=O)C2(c2ccccc2)c2ccccc2)CC1.Cl (racemic),,,246 min⁻¹,241 min⁻¹,242 min⁻¹,75 ms,79 ms,79 ms,109 ms,114 ms,118 ms,18 ms,16 ms,17 ms,inactive,inactive,Toxic,Toxic,Toxic,Toxic,Activity (Rattus norvegicus [16]): inactive; Activity (Rattus norvegicus [17]): Active; Activity (Rattus norvegicus [18]): Active; ED50 (Rattus norvegicus [19]): 0.33 mg/kg
COC(=O)CN1C(=O)N(CC(O)CN2CCN(c3ccccc3OC)CC2)C(c2ccccc2)(c2ccccc2)C1=O.Cl (racemic),,,268 min⁻¹,262 min⁻¹,261 min⁻¹,64 ms,63 ms,63 ms,98 ms,76 ms,74 ms,20 ms,18 ms,17 ms,inactive,inactive,Toxic,Toxic,Non-toxic,Non-toxic,Activity (Rattus norvegicus [16]): inactive; Activity (Rattus norvegicus [17]): Active; Activity (Rattus norvegicus [18]): Active; ED50 (Rattus norvegicus [19]): 0.69 mg/kg
CN1C(=O)N(CC(O)CN2CCN(c3ccccc3Cl)CC2)C(c2ccccc2)(c2ccccc2)C1=O.Cl (racemic),483 nM,6.32,279 min⁻¹,278 min⁻¹,303 min⁻¹,60 ms,60 ms,60 ms,83 ms,76 ms,72 ms,17 ms,16 ms,16 ms,,,,,,,Activity (Rattus norvegicus [14]): >50%; Activity (Rattus norvegicus [15]): >50%
C=CC(C(=O)OC)N1C(=O)N(CC(O)CN2CCN(c3ccccc3OC)CC2)C(c2ccccc2)(c2ccccc2)C1=O.Cl (racemic),,,261 min⁻¹,294 min⁻¹,291 min⁻¹,56 ms,57 ms,56 ms,82 ms,78 ms,71 ms,25 ms,23 ms,25 ms,inactive,inactive,,,,,Activity (Rattus norvegicus [16]): inactive
CN1C(=O)N(CC(O)CN2CCN(c3ccccc3)CC2)C(c2ccccc2)(c2ccccc2)C1=O.Cl (racemic),542.3 nM,6.27,270 min⁻¹,260 min⁻¹,263 min⁻¹,66 ms,59 ms,59 ms,109 ms,79 ms,74 ms,23 ms,20 ms,18 ms,,,Toxic,Toxic,Non-toxic,Non-toxic,
COC(=O)CN1C(=O)N(CC(O)CN2CCN(c3ccccc3F)CC2)C(c2ccccc2)(c2ccccc2)C1=O.Cl (racemic),3300 nM,5.48,284 min⁻¹,256 min⁻¹,281 min⁻¹,66 ms,61 ms,58 ms,86 ms,82 ms,71 ms,17 ms,17 ms,15 ms,,,Toxic,Toxic,Non-toxic,Non-toxic,
